This sample holds only a part of the variants without activity.
B1: tRNA (parent)
chain: GUUCCGUUGGCGUAAUGGUAACGCGUCUCCCUCCUAAGGAGAAGACUGCGGGUUCGAGUCCCGUACGGAACG

Variants of: B1
Assay: yeast fitness relative to wild type (ratio to wild type); higher = fitter; tRNA-Arg(CCU), competitive growth, 37 C, YPD
Method in brief: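 Variants of the tRNA-Arg(CCU) gene, chemically synthesised with a 3% per-site mutation rate at 69 sites, were placed at the native genomic locus in Saccharomyces cerevisiae. The pooled strains were competed in YPD at 37°C for 24 hours in six parallel replicates. Gene amplicons from the start population and from each end population were read by 100-nucleotide paired-end sequencing. Darwinian fitness relative to wild type came from changes in genotype frequencies; genotypes needed ≥ 100 starting reads, and estimates < 0.5 were set to 0.5.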
GUUCCGUUGGAGUAAUGGUAACGCGUGUCCCUCAUAAGGAGCAGACUGCGGGUCCGAGUACGGUACGGAUCG [C11A C27G C34A A42C U54C C60A C62G A70U] showed a yeast fitness of 0.624.
GUUCCGUUGGAGUAAUGGUAACGCGUGUCCCUCCUAAGGAGAAGACUGCGGGUUCGAGUCCCGAGCUGAACG [C11A C27G U64A A65G G67U] gave a yeast fitness of at most 0.5.
In the case of GUUCCGUUGGACUAAUGGUAACGCGUCUCCCUCCUAAGGAGAAGACUGCGGGUUCGAGUCCCAUACGGAACG [C11A G12C G63A], the yeast fitness is reported as at most 0.5.
Variant GUUCCGUUGGAAUAAUGGUAACGCGUCUUCCUCCUAAGGAGAAGACUACAGGUUCGAGUCCCGUACGGAACG [C11A G12A C29U G48A G50A] has a yeast fitness of at most 0.5.
GUUCCGUUGGAGUAAUGGUAACGCGUCUCCCUCCUAAGGAGAAGACUGCGGGUUCGAGUCCAGUAUGGAACG [C11A C62A C66U] gave a yeast fitness of 0.629.
For GUUCCGUUGGAGUAAUGGUAACGCGUCUCCCUCCUAAGGAGAAGAUUGCGGGUUCGAGUCCCGUACGGAACG [C11A C46U], the yeast fitness was 0.712.
Work on GUUCCGUUGGAGUAAUGGUAACGCGUGUCCCUCCUAAGGAGAAGACUGCAGGUUCGAGUCCCGGACGGAACG [C11A C27G G50A U64G] yielded a yeast fitness of at most 0.5.
Variant GUUCCGUUGGAGUAAUGGUAACGCGUGUCCCUCCUAAGGAGAAGACUGCGGGUUUGAGUCCCGUACGGAACG [C11A C27G C55U] has a yeast fitness of at most 0.5.
In the case of GUUCCGUUGGAGUAAUGGUAACGCGUCUCCUUCCUAAGGAGAAGACUGCGGGAUCGAGUCCCGUUCGGAACG [C11A C31U U53A A65U], the yeast fitness is reported as at most 0.5.
In the case of GUUCCGUUGGAGUAAUGGUAACGUGUCUCCCUCCUAAGGAGAAGACUGCGGGUUCGAGUCCCGUACCGAGCG [C11A C24U G67C A70G], the yeast fitness is reported as at most 0.5.
GUUCCGUUGGAGUAAUGGUAACGCGUGUCCCUCCUAAGGAGAAGACUGCGGGUUCGAGUCCCGUACGGACCG [C11A C27G A70C] gave a yeast fitness of at most 0.5.
GUUCCGUUGGAGUAAUGGUAACGCGUCUCCAUCCUAAGGAGAACACUGCGGGUUCGAGUACCGUACGGAACG [C11A C31A G44C C60A] showed a yeast fitness of at most 0.5.
Work on GUUCCGUUGGAGUAAUGGUAACGCGUUUCCCUCCUAAGGAGAAGACUGCGGGUUCGAGUCCCGUACGGAACG [C11A C27U] yielded a yeast fitness of 0.646.
GUUCCGUUGGAGUAAUGGUAACGCGUAUCCCUCCUAAGGAGAAGACUGCGGGUUCGAGUCCCGUACGGAACG [C11A C27A] showed a yeast fitness of 0.654.
For GUUCCGUUGGAGUAAUGGUAACGCGUCUCCCUCCUAAGGAGAAGACUGCGGGUUAGAGUCCCGUAAGGAACG [C11A C55A C66A], the yeast fitness was at most 0.5.
Work on GUUCCGUUGGAGUAAUGGUAACGCGUCUCCCUCCUAAGGAGAAGACUGCGGGUUCGAGUCUCGUACGGACCG [C11A C61U A70C] yielded a yeast fitness of at most 0.5.
GUUCCGUUGGAGUAAUGGUAACGCGUCUCCCUCGUAAGGAGAAGACUGCGGGUUCGAGUCCCGUACAGAACG [C11A C34G G67A] gave a yeast fitness of at most 0.5.
GUUCCGUUGGAGUAAUGGUAACGCGUGUCCAUCCUAAGGAGAAGACUGCGGGUUCGAGUCCCGUACGAAACG [C11A C27G C31A G68A] showed a yeast fitness of at most 0.5.
GUUCCGUUGGAGUAAUGGUAACGCGUCUCCCUCCUAAGGAGAAGAUUGCGGGUUCGCGUCCCGUAAGGAACG [C11A C46U A57C C66A] showed a yeast fitness of at most 0.5.
Variant GUUCCGUUGGAGUAAUGGUAACGCGUCUCCUUCCUACGGAGAAGACUGCGCGUUGGAGUCCCGUACGGAACG [C11A C31U A37C G51C C55G] has a yeast fitness of at most 0.5.
Variant GUUCCGUUGGAGUAAUAGUAACGCGUCUCCCUUCUAAGGAGAAGACUGCGGGUUCGAGUCCCGUACGGAACG [C11A G17A C33U] has a yeast fitness of at most 0.5.
GUUCCGUUGGAGUAAUGGUAACGCGUCUCGCUCCUAAGGAGAAGUCUGCGGGUUCGAGUACCGUACGGAACG [C11A C30G A45U C60A] showed a yeast fitness of 0.537.
GUUCCGUUGGAGUAAUGGUAACGCGUCUCCGUCCUAAGGAGAAGACUGCGGGUUCGAGUCCCGUACGGUACG [C11A C31G A69U] showed a yeast fitness of at most 0.5.
Variant GUUCCGUUGGAGUAAUGGUAACGCGUCUGCCUCCUAAGGAGAAGACUGCGGGUUCGAGUCCCGUAUGGAACG [C11A C29G C66U] has a yeast fitness of 0.525.
Variant GUUCCGUUGGAGUAAUGGUAACGCGUUUCCCUCCUAAGGAGAAUACUGCGGGUUCGAGUCCCGUACGGAACG [C11A C27U G44U] has a yeast fitness of at most 0.5.
For GUUCCGUUGGAGUAAUGGUAACGCGUCUCCCUCCUAAGGAGAAGACUGCGGGUUCGAGUCCGGUACGGAUCG [C11A C62G A70U], the yeast fitness was 0.542.
With GUUCCGUUGGAGUAAUGGUAACGCGUCUCCCUCCUAAGGAGAAGACUGCGGGUUUGAGUCCCAUACGGAACG [C11A C55U G63A] the yeast fitness was at most 0.5.
For GUUCCGUUGGAGUAAUGGUAACGCGUCUCGCUCCUAAGGAGAAGUCUGCGGGUUCGAGUACUGUACGGAACG [C11A C30G A45U C60A C62U], the yeast fitness was at most 0.5.
Variant GUUCCGUUGGAGUAAUGGUAACGUGUCUCCCUCUUAAGGAGAAGACUGCGGGUUCGACUCCGGUACAGAACG [C11A C24U C34U G58C C62G G67A] has a yeast fitness of 0.544.
Variant GUUCCGUUGGAAUAAAGGUAACCCGUCUCCCUCCUAAGGAGAAGACUGCGGGUUCGAGUCCCGUACGGAACG [C11A G12A U16A G23C] has a yeast fitness of at most 0.5.
For GUUCCGUUGGAGUAAUGGUAACGCGUCUCCCUCCUAAGGAGAAGACUGCGGGUUGGAGUCCCGUACGGCACG [C11A C55G A69C], the yeast fitness was at most 0.5.
Work on GUUCCGUUGGAGUAAUGGUAACGCGUCUCCCUCCUAAGGAGAAGACUGCGGGUUUGAGUCCCGUACGGAACG [C11A C55U] yielded a yeast fitness of 0.514.
With GUUCCGUUGGAGUAAUGGUAACGCGUCUCCCUCCUAAGGAGAAGACUGCGGGUUAGAGUCCCGUACGGAACG [C11A C55A] the yeast fitness was at most 0.5.
Variant GUUCCGUUGGAGUAAUGGUAACGCGUCUCUUUCCUGAGCAGAAGUCUGCGGCUUCGAGUACCGUACGGAACG [C11A C30U C31U A36G G39C A45U G52C C60A] has a yeast fitness of at most 0.5.
Variant GUUCCGUUGGAGUAAUGGUAACGCGUCUCCCUCCUAAGGAGAAGACUGCGGGUUCGAGUCCGGUACGGAACG [C11A C62G] has a yeast fitness of 0.552.
In the case of GUUCCGUUGGAGUAAUGGUAACGCGUCUCCAUCCUAAGGAGAACACUGCGGGUUCGAGUCCCGUCCGGAACG [C11A C31A G44C A65C], the yeast fitness is reported as at most 0.5.
In the case of GUUCCGUUGGAGUAAUGGUAACGCGUCUCCCUCAUAAGGAGAAGACUGCGGCUUCGAGUCCCGUACGGAACG [C11A C34A G52C], the yeast fitness is reported as 0.541.

Source: the RNAGym collection of RNA variant scans (doi:10.1126/science.aae0568)
